Test results taken from ChEMBL document CHEMBL1151472, “In vitro interactions between tacrolimus and azoles against Candida albicans determined by different methods” (2008).
In brackets after ≈: the same amount, converted by molar mass.

Key:
Type in all cases: functional
Candida albicans [1] = experiment: Antimicrobial activity against azole-resistant Candida albicans isolate CA10 assessed as growth at 32 ug/ml after 48 hrs by microdilution checkerboard technique relative to control
How it was run: (§1)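 Checkerboard microdilution in MOPS-buffered RPMI 1640 (pH 7.0, 2% dextrose). Final ranges: azole 0.125–128 μg/ml (FLC) or 0.008–8 μg/ml (ITR, VRC), tacrolimus 0.002–0.125 μg/ml; solvent 1% in single-drug wells. Inoculum 2.5 × 10^3 CFU/ml, 35°C, 48 h. Growth % = background-subtracted OD492 of each well / drug-free well. Triplicate on different days.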

Candida albicans [2] = experiment: Antimicrobial activity against azole-resistant Candida albicans isolate CA10 assessed as growth at 0.125 ug/ml co-treated with 0.004 ug/ml calcineurin signaling inhibitor tacrolimus after 48 hrs by microdilution checkboard technique relative to control; set-up: scale not given: the % may be the effect or the level left; how it was run: as §1
Candida albicans [3] = experiment: Antimicrobial activity against azole-resistant Candida albicans isolate CA15 after 48 hrs by broth microdilution method; settings: isolate CA15, 48 h
How it was run: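 CLSI M27-A2 broth microdilution was run in RPMI 1640 (pH 7.0, 2% dextrose, 0.165 M MOPS). Inoculum was 2.5 × 10^3 CFU/ml, incubated 35°C for 48 h without shaking. Plates were read visually (0–5 scale) and at OD 492 nm. MIC80 = lowest concentration giving an 80% absorbance decrease vs drug-free control. Triplicate.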

Candida albicans [4] = experiment: Antimicrobial activity against azole-resistant Candida albicans isolate CA10 assessed as growth at 32 ug/ml co-treated with 0.004 ug/ml calcineurin signaling inhibitor tacrolimus after 48 hrs by microdilution checkboard technique relative to control; set-up: scale not given: the % may be the effect or the level left; how it was run: as §1
Candida albicans [5] = experiment: Antimicrobial activity against azole-resistant Candida albicans isolate CA10 assessed as growth at 16 ug/ml co-treated with 0.031 ug/ml calcineurin signaling inhibitor tacrolimus after 48 hrs by microdilution checkboard technique relative to control; set-up: scale not given: the % may be the effect or the level left
How it was run: (§2)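 Checkerboard microdilution in RPMI 1640 (pH 7.0, 2% dextrose, 0.165 M MOPS). Azole dilutions run along columns and FK506 along rows, at 4× final concentration. Final inoculum 2.5 × 10^3 CFU/ml from Sabouraud-subcultured cells. Incubated 35°C for 48 h; OD read at 492 nm. Background from microorganism-free plates subtracted. Growth % = well OD / drug-free well OD. Triplicate on different days, values averaged.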

Candida albicans [6] = experiment: Antimicrobial activity against azole-resistant Candida albicans isolate CA10 assessed as growth at 0.5 ug/ml co-treated with 0.031 ug/ml calcineurin signaling inhibitor tacrolimus after 48 hrs by microdilution checkboard technique relative to control; set-up: scale not given: the % may be the effect or the level left; how it was run: as §2
Candida albicans [7] = experiment: Antimicrobial activity against azole-resistant Candida albicans isolate CA10 assessed as growth at 2 ug/ml cotreated with 0.002 ug/ml calcineurin signaling inhibitor tacrolimus after 48 hrs by microdilution checkerboard technique relative to control; set-up: scale not given: the % may be the effect or the level left; how it was run: as §1
Candida albicans [8] = experiment: Antimicrobial activity against azole-resistant Candida albicans isolate CA10 assessed as growth at 0.25 ug/ml cotreated with 0.002 ug/ml calcineurin signaling inhibitor Tacrolimus after 48 hrs by microdilution checkboard technique relative to control; set-up: scale not given: the % may be the effect or the level left; how it was run: as §2
Candida albicans [9] = experiment: Antimicrobial activity against azole-resistant Candida albicans isolate CA10 assessed as growth at 0.008 ug/ml after 48 hrs by microdilution checkerboard technique relative to control; how it was run: as §1
Candida albicans [10] = experiment: Antimicrobial activity against azole-susceptible Candida albicans isolate CA14 co-treated with calcineurin signaling inhibitor tacrolimus after 48 hrs by microdilution checkerboard technique; settings: isolate CA14, 48 h
How it was run: (§3)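 Checkerboard microdilution in MOPS-buffered RPMI 1640 (pH 7.0, 2% dextrose) with 2.5 × 10^3 CFU/ml for 48 h at 35°C. Final FK506 was 0.002–0.125 μg/ml. Azole finals were FLC 0.125–128 μg/ml, and ITR and VRC 0.008–8 μg/ml. MIC80 is an 80% OD492 decrease vs drug-free control. Interaction was scored by FICI (synergy ≤0.5, antagonism >4) and by ΔE from triplicates.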

Candida albicans [11] = experiment: Antimicrobial activity against azole-resistant Candida albicans isolate CA10 assessed as growth at 2 ug/ml cotreated with 0.063 ug/ml calcineurin signaling inhibitor tacrolimus after 48 hrs by microdilution checkerboard technique relative to control; set-up: scale not given: the % may be the effect or the level left; how it was run: as §1
Candida albicans [12] = experiment: Antimicrobial activity against azole-resistant Candida albicans isolate CA10 assessed as growth at 64 ug/ml co-treated with 0.008 ug/ml calcineurin signaling inhibitor tacrolimus after 48 hrs by microdilution checkboard technique relative to control; set-up: scale not given: the % may be the effect or the level left
How it was run: (§4)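 CA10 in RPMI 1640 with 2% dextrose and 0.165 M MOPS, pH 7.0. Checkerboard used twofold dilutions, with azole alone in row H and the drug-free growth control in well H1. Final inoculum was 2.5 × 10^3 CFU/ml, incubated 35°C for 48 h, with OD read at 492 nm. Growth % = background-subtracted well OD / drug-free well OD. Run in triplicate on different days.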

Candida albicans [13] = experiment: Antimicrobial activity against azole-susceptible Candida albicans isolate CA12 co-treated with calcineurin signaling inhibitor tacrolimus after 48 hrs by microdilution checkerboard technique; settings: isolate CA12, 48 h; how it was run: as §3
Candida albicans [14] = experiment: Antimicrobial activity against azole-resistant Candida albicans isolate CA10 assessed as growth at 128 ug/ml cotreated with 0.004 ug/ml calcineurin signaling inhibitor Tacrolimus after 48 hrs by microdilution checkboard technique relative to control; set-up: scale not given: the % may be the effect or the level left; how it was run: as §1
Candida albicans [15] = experiment: Antimicrobial activity against azole-resistant Candida albicans isolate CA10 assessed as growth at 0.125 ug/ml cotreated with 0.008 ug/ml calcineurin signaling inhibitor tacrolimus after 48 hrs by microdilution checkerboard technique relative to control; set-up: scale not given: the % may be the effect or the level left; how it was run: as §1
Candida albicans [16] = experiment: Antimicrobial activity against azole-resistant Candida albicans isolate CA10 co-treated with calcineurin signaling inhibitor tacrolimus after 48 hrs by microdilution checkerboard technique; settings: isolate CA10, 48 h; how it was run: as §3
Candida albicans [17] = experiment: Antimicrobial activity against azole-resistant Candida albicans isolate CA10 assessed as growth at 2 ug/ml cotreated with 0.016 ug/ml calcineurin signaling inhibitor Tacrolimus after 48 hrs by microdilution checkboard technique relative to control; set-up: scale not given: the % may be the effect or the level left; how it was run: as §1
Candida albicans [18] = experiment: Antimicrobial activity against azole-resistant Candida albicans isolate CA10 assessed as growth at 0.063 ug/ml after 48 hrs by microdilution checkerboard technique relative to control; how it was run: as §1
Candida albicans [19] = experiment: Antimicrobial activity against azole-susceptible Candida albicans isolate CA14 assessed as lof reduction in colony count at 10 ug/ml cotreated with calcineurin signaling inhibitor Tacrolimus after 48 hrs by XTT assay
How it was run: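 Same time-kill setup (10^5 CFU/ml start, azole ± 0.016 μg/ml FK506, 35°C). At each time point, aliquots were mixed 1:1 with XTT (0.5 g/liter in Ringer's lactate) plus 10 μM menadione final. Incubation was in the dark for up to 2 h at 35°C, then formazan was read at 492 nm. OD was converted to CFU via a standard curve (Y = 4.2610x + 4.2087). Triplicate.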

Candida albicans [20] = experiment: Antimicrobial activity against azole-resistant Candida albicans isolate CA10 assessed as growth at 8 ug/ml after 48 hrs by microdilution checkerboard technique relative to control; how it was run: as §4
Candida albicans [21] = experiment: Antimicrobial activity against azole-resistant Candida albicans isolate CA10 assessed as growth at 0.5 ug/ml cotreated with 0.063 ug/ml calcineurin signaling inhibitor Tacrolimus after 48 hrs by microdilution checkboard technique relative to control; set-up: scale not given: the % may be the effect or the level left; how it was run: as §1

## OC(Cn1cncn1)(Cn1cncn1)c1ccc(F)cc1F [FLUCONAZOLE]
Candida albicans [1]
  Activity: 48%
Candida albicans [2]
  Activity: 67%
Candida albicans [3]
  MIC: 128 µg/mL (≈ 418 µM)
Candida albicans [4]
  Activity: 30%
Candida albicans [5]
  Activity: 15%
Candida albicans [6]
  Activity: 19%
Candida albicans [7]
  Activity: 48%
Candida albicans [8]
  Activity: 61%
Candida albicans [9]
  Activity: 96%
Candida albicans [10]
  MIC: 0.25 µg/mL
Candida albicans [11]
  Activity: 13%
Candida albicans [12]
  Activity: 21%
Candida albicans [13]
  MIC: 2 µg/mL
Candida albicans [14]
  Activity: 45%
Candida albicans [15]
  Activity: 60%
Candida albicans [16]
  MIC: 0.25 µg/mL
Candida albicans [17]
  Activity: 20%
Candida albicans [18]
  Activity: 93%
Candida albicans [19]
  Activity: 1.51
Candida albicans [20]
  Activity: 55%
Candida albicans [21]
  Activity: 13%
